The source of these data is ChEMBL document CHEMBL1123516, “Substituted 1,3,4-thiadiazoles with anticonvulsant activity. 1. Hydrazines” (J Med Chem, 1986).

System in the first data set: not listed separately
Description: Neurotoxicity by performing a rotarod test in mouse after 1 hr of administration. Type of data set: toxicity, organism-based. The settings on record: in vivo. The method, boiled down:
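Male BKW mice, 18-22 g, were pre-trained on a rotorod turning at 16 rpm (3 cm drum). They were dosed ip or po in 2% Tween 80/water and tested at timed intervals. TD50, the dose at which 50% fell off the rod, was derived by probit analysis.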
For orientation: The rotarod test checks motor coordination on a turning rod.
A word on the TD50: it is the 50% point of the dose-response relation for the toxic effect studied. Higher therefore signals lower toxicity. In the case of `Cc1ccccc1-c1nnc(NN(C)C)s1.Cl`, the TD50 at 1 h is greater than 250 mg/kg.

Regarding `Cc1ccccc1-c1nnc(N(N)Cc2ccccc2)s1`, the TD50 at 1 h was greater than 200 mg/kg.

For `Cc1ccccc1-c1nnc(NNC(C)C)s1`, the TD50 at 1 h is 449 mg/kg.

For `CNN(Cc1ccccc1)c1nnc(-c2ccccc2C)s1.Cl`, the TD50 at 1 h is 341 mg/kg.

As to `CC(C)NNc1nnc(-c2ccccc2Cl)s1`, the TD50 at 1 h came to 200 mg/kg.

`Cc1ccccc1-c1nnc(N(C)N)s1.Cl` had a TD50 at 1 h of 108 mg/kg.

For the compound `Cc1ccccc1-c1nnc(N(C)N(C)C)s1`, the TD50 at 1 h is 167 mg/kg.

In turn, `CNN(C)c1nnc(-c2ccccc2C)s1` showed a TD50 at 1 h of 72 mg/kg.

`CCCCCCOc1ccccc1-c1nnc(N(C)N)s1.Cl` displayed a TD50 at 1 h of roughly 160 mg/kg.

For the compound `CN(N)c1nnc(-c2ccccc2Cl)s1.Cl`, the TD50 at 1 h is 136 mg/kg.

In turn, `CN(N)c1nnc(Cc2ccccc2)s1.Cl` returned a TD50 at 1 h of 280 mg/kg.

The compound `Cc1ccccc1-c1nnc(NN)s1.Cl` came in with a TD50 at 1 h of 55 mg/kg.

With `Cc1ccccc1-c1nnc(N(N)c2ccccc2)s1`, the TD50 at 1 h was greater than 400 mg/kg.

Compound `CN(N)c1nnc(-c2ccccc2Oc2ccccc2)s1.Cl` gave a TD50 at 1 h of less than 400 mg/kg.

As for `CN(N)c1nnc(CCc2ccccc2)s1.Cl`, the TD50 at 1 h was found to be 317 mg/kg.

For `CC(C)N(N)c1nnc(-c2ccccc2Cl)s1`, the TD50 at 1 h was greater than 800 mg/kg.

Turning to `CN(C)N(C)c1nnc(-c2ccccc2Cl)s1.Cl`, the TD50 at 1 h amounted to 347 mg/kg.

Compound `CNN(C)c1nnc(-c2ccccc2Cl)s1` came in with a TD50 at 1 h of 106 mg/kg.

`Cl.NNc1nnc(-c2ccccc2Cl)s1` gave a TD50 at 1 h greater than 568 mg/kg.

With `CC(C)NN(C)c1nnc(-c2ccccc2Cl)s1.Cl`, the TD50 at 1 h came out at 71 mg/kg.

`Cl.NNc1nnc(-c2ccccc2-c2ccccc2)s1` yielded a TD50 at 1 h of 627 mg/kg.

A further data set concerns Mus musculus. Description: Anticonvulsant activity tested by maximal metrazole seizure (MMS) test in mouse after 1 hr of administration. Type of data set: functional.
Settings: not given
The gist of the method:
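Male BKW mice, 18-22 g, dosed orally with compound in 2% Tween 80/water. Metrazol 120 mg/kg ip was given 1 h after dosing. ED50 for block of hind limb tonic seizure was derived by Bliss probit analysis.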
As a reminder, the ED50 is the dose at which the effect has come halfway, by size or by number of responders. A high value points to weaker potency. For the compound `CCCCCCOc1ccccc1-c1nnc(N(C)NC(C)C)s1.Cl`, the 50% effect level (ED50) was put at a dose of 56 mg/kg.

The compound `CN(N)c1nnc(-c2ccccc2Cc2ccccc2)s1.Cl` yielded an ED50 of 54 mg/kg.

`Cc1ccccc1-c1nnc(NN(C)C)s1.Cl` had an ED50 greater than 100 mg/kg.

On to `Cl.Clc1ccccc1-c1nnc(NNCc2ccccc2)s1`, for which the ED50 is greater than 100 mg/kg.

For `CN(N)c1nnc(-c2ccccc2Sc2ccccc2)s1.Cl`, the ED50 was 27 mg/kg.

In turn, `Cc1ccccc1-c1nnc(N(N)Cc2ccccc2)s1` displayed an ED50 of 44 mg/kg.

`Cc1ccccc1-c1nnc(NNC(C)C)s1` showed an ED50 of 54 mg/kg.

Turning to `CNN(c1nnc(-c2ccccc2C)s1)C(C)C.Cl`, the ED50 was greater than 100 mg/kg.

Turning to `CCCCCCOc1ccccc1-c1nnc(NNc2ccccc2)s1.Cl`, the ED50 is greater than 100 mg/kg.

As for `Cl.c1ccc(NNc2nnc(-c3ccccc3-c3ccccc3)s2)cc1`, the ED50 was greater than 100 mg/kg.

`CNN(Cc1ccccc1)c1nnc(-c2ccccc2C)s1.Cl` gave an ED50 of 93 mg/kg.

In turn, `CC(C)NNc1nnc(-c2ccccc2Cl)s1` yielded a median effective dose (ED50) of 50 mg/kg.

In turn, `Cc1ccccc1-c1nnc(N(C)N)s1.Cl` had an ED50 of 41 mg/kg.

As for `CCCCCCOc1ccccc1-c1nnc(NNC(C)C)s1.Cl`, the ED50 is greater than 100 mg/kg.

The compound `Cc1ccccc1-c1nnc(N(N)C(C)C)s1.Cl` came in with an ED50 of 49 mg/kg.

In turn, `CCNN(Cc1ccccc1)c1nnc(-c2ccccc2C)s1.Cl` displayed a 50% effective dose (ED50) greater than 100 mg/kg.

Take `Cc1ccccc1-c1nnc(N(C)N(C)C)s1`: the median effective dose (ED50) is 68 mg/kg.

Compound `CNN(C)c1nnc(-c2ccccc2C)s1` displayed an ED50 of 23 mg/kg.

In turn, `CCCCCCOc1ccccc1-c1nnc(N(C)N)s1.Cl` gave an ED50 of 27 mg/kg.

The compound `CN(N)c1nnc(-c2ccccc2Cl)s1.Cl` displayed an ED50 of 41 mg/kg.

With `CN(N)c1nnc(Cc2ccccc2)s1.Cl`, it took a dose of 25 mg/kg to reach the 50% effect level (ED50).

Regarding `Cc1ccccc1-c1nnc(NN)s1.Cl`, the 50% effect level (ED50) was put at a dose of 30 mg/kg.

Compound `Cc1ccccc1-c1nnc(N(N)c2ccccc2)s1` displayed an ED50 greater than 100 mg/kg.

As for `CN(N)c1nnc(-c2ccccc2Oc2ccccc2)s1.Cl`, the ED50 is 33 mg/kg.

`CN(N)c1nnc(CCc2ccccc2)s1.Cl`: the median effective dose (ED50) was found to be 49 mg/kg.

`CC(C)N(N)c1nnc(-c2ccccc2Cl)s1` gave an ED50 greater than 100 mg/kg.

On to `CN(C)N(C)c1nnc(-c2ccccc2Cl)s1.Cl`, for which the ED50 is greater than 100 mg/kg.

With `CNN(C)c1nnc(-c2ccccc2Cl)s1`, the 50% effect level (ED50) was put at a dose of 25 mg/kg.

As for `Cl.NNc1nnc(-c2ccccc2Cl)s1`, it took a dose of 25 mg/kg to reach the 50% effect level (ED50).

For the compound `CC(C)NN(C)c1nnc(-c2ccccc2Cl)s1.Cl`, the ED50 amounted to 30 mg/kg.

`Cl.NNc1nnc(-c2ccccc2-c2ccccc2)s1` displayed an ED50 of 33 mg/kg.

For another data set, the system named is Rattus norvegicus. Description: Maximum percent fall in mean arterial blood pressure was evaluated by injecting 100 mg/kg perorally in DOCA hypertensive rats. Type of data set: functional. The note with it: route oral.
Turning to `Cc1ccccc1-c1nnc(N(C)N)s1.Cl`, the “Decrease in blood pressure” value worked out at 29%.

Turning to `Cc1ccccc1-c1nnc(NN)s1.Cl`, the “Decrease in blood pressure” value is recorded as 63%.

For the compound `Cl.NNc1nnc(-c2ccccc2Cl)s1`, the “Decrease in blood pressure” value is given as 21%.

In the case of `Cl.NNc1nnc(-c2ccccc2-c2ccccc2)s1`, the “Decrease in blood pressure” value worked out at 18%.

The subject of a further data set is Mus musculus. Nature of the data set: Anticonvulsant activity tested by maximal electroshock test (MES) in mouse after 1 hr of administration. Type of data set: functional.
Settings: not given
The gist of the method:
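Male BKW mice (LACA origin), 18-22 g, dosed ip or po with compound dissolved or suspended in 2% Tween 80 in distilled water. Readout was block of hind limb tonic seizure. ED50 was derived by probit analysis using the computerized Bliss method.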
(In general: The maximal electroshock test induces tonic seizures with an electrical stimulus.)
`CCCCCCOc1ccccc1-c1nnc(N(C)NC(C)C)s1.Cl`: the 50% effect level (ED50) was put at a dose of 97 mg/kg.

`CN(N)c1nnc(-c2ccccc2Cc2ccccc2)s1.Cl` gave a median effective dose (ED50) of 50 mg/kg.

`Cc1ccccc1-c1nnc(NN(C)C)s1.Cl` gave an ED50 of 60 mg/kg.

`Cl.Clc1ccccc1-c1nnc(NNCc2ccccc2)s1`: the ED50 is greater than 100 mg/kg.

The compound `CN(N)c1nnc(-c2ccccc2Sc2ccccc2)s1.Cl` came in with an ED50 of 43 mg/kg.

`Cc1ccccc1-c1nnc(N(N)Cc2ccccc2)s1` came in with an ED50 of 27 mg/kg.

With `Cc1ccccc1-c1nnc(NNC(C)C)s1`, it took a dose of 83 mg/kg to reach the 50% effect level (ED50).

As to `CNN(c1nnc(-c2ccccc2C)s1)C(C)C.Cl`, the ED50 was greater than 100 mg/kg.

In turn, `CCCCCCOc1ccccc1-c1nnc(NNc2ccccc2)s1.Cl` returned an ED50 greater than 100 mg/kg.

Compound `Cl.c1ccc(NNc2nnc(-c3ccccc3-c3ccccc3)s2)cc1` returned an ED50 greater than 100 mg/kg.

As for `CNN(Cc1ccccc1)c1nnc(-c2ccccc2C)s1.Cl`, the ED50 amounted to 109 mg/kg.

The compound `CC(C)NNc1nnc(-c2ccccc2Cl)s1` registered an ED50 of 50 mg/kg.

Compound `Cc1ccccc1-c1nnc(N(C)N)s1.Cl` had an ED50 of 75 mg/kg.

On to `CCCCCCOc1ccccc1-c1nnc(NNC(C)C)s1.Cl`, for which the ED50 is greater than 100 mg/kg.

The compound `Cc1ccccc1-c1nnc(N(N)C(C)C)s1.Cl` displayed an ED50 of 54 mg/kg.

Turning to `CCNN(Cc1ccccc1)c1nnc(-c2ccccc2C)s1.Cl`, the ED50 was greater than 100 mg/kg.

Consider `Cc1ccccc1-c1nnc(N(C)N(C)C)s1`, for which the ED50 was 25 mg/kg.

Compound `CNN(C)c1nnc(-c2ccccc2C)s1` gave an ED50 of 10 mg/kg.

`CCCCCCOc1ccccc1-c1nnc(N(C)N)s1.Cl` came in with an ED50 of 26 mg/kg.

As for `CN(N)c1nnc(-c2ccccc2Cl)s1.Cl`, the ED50 is 20 mg/kg.

For `CN(N)c1nnc(Cc2ccccc2)s1.Cl`, the ED50 came out at 11 mg/kg.

Compound `Cc1ccccc1-c1nnc(NN)s1.Cl` showed an ED50 greater than 100 mg/kg.

On to `Cc1ccccc1-c1nnc(N(N)c2ccccc2)s1`, for which the ED50 is greater than 100 mg/kg.

`CN(N)c1nnc(-c2ccccc2Oc2ccccc2)s1.Cl`: the 50% effect level (ED50) was put at a dose of 33 mg/kg.

`CN(N)c1nnc(CCc2ccccc2)s1.Cl`: the ED50 is 51 mg/kg.

The compound `CC(C)N(N)c1nnc(-c2ccccc2Cl)s1` registered an ED50 of 54 mg/kg.

Compound `CN(C)N(C)c1nnc(-c2ccccc2Cl)s1.Cl` gave an ED50 of 53 mg/kg.

Turning to `CNN(C)c1nnc(-c2ccccc2Cl)s1`, the 50% effect level (ED50) was put at a dose of 43 mg/kg.

As for `Cl.NNc1nnc(-c2ccccc2Cl)s1`, it took a dose of 70 mg/kg to reach the 50% effect level (ED50).

For the compound `CC(C)NN(C)c1nnc(-c2ccccc2Cl)s1.Cl`, it took a dose of 16 mg/kg to reach the 50% effect level (ED50).

Compound `Cl.NNc1nnc(-c2ccccc2-c2ccccc2)s1` showed an ED50 of 28 mg/kg.
